Experimental data taken from ChEMBL document CHEMBL1649261, “Pharmacodynamic profile of tigecycline against methicillin-resistant Staphylococcus aureus in an experimental pneumonia model” (Antimicrob Agents Chemother, 2009).
Converted amounts (≈) assume the structure as drawn.

Test system: Staphylococcus aureus
Assay: Antibacterial activity against hospital-acquired methicillin-resistant Staphylococcus aureus 56 by microdilution method
Format: functional
Method in brief: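 Tigecycline MIC measured in triplicate by broth microdilution following CLSI guidelines. Isolates were stored at −80°C in skim milk and subcultured twice on blood agar before testing.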

Q: With CC(=O)NC[C@H]1CN(c2ccc(N3CCOCC3)c(F)c2)C(=O)O1 [LINEZOLID] as the compound, how does the MIC read?
A: 8 µg/mL (≈ 23.7 µM)
